CHRM5 PAM = positive allosteric modulators of human muscarinic M5 receptor. hit rate 0.3% among 360,000. activation, % at 3 µM. AID 624038. CHO-K1 hM5, Fluo-8 calcium, ACh EC20 PAM; 0% = ACh EC20, 100% = ACh EC100;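 active = activation above the run cutoff, the mean activation of all test compounds plus 3 SD, cut at about 18% in these data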
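System: CHO-K1 hM5 cells. Reagent: acetylcholine, EC20 level. Compound dosing: single dose, 3 µM nominal final test concentration. Timing: Post-acetylcholine fluorescence recording 140 s. Detection: Fluo-8 calcium fluorescence. Read-out: % activation, ACh-normalized. Benchmarks: ACh EC20 and EC100 wells. Repeats: singlicate, one well per test compound.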
M4 antag = antagonists of human muscarinic M4 receptor (CHRM4) | inhibition, % at 3 µM | CHO-hM4 cells, ACh EC80, Fluo-8 calcium fluorescence | P08173 | hit rate 0.73% among 360,000 | AID 624125;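 active = inhibition above its plate's cutoff, the mean inhibition of sample wells plus 3 SD, cut at about 27% in these data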;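 also: 0% = acetylcholine EC80 with DMSO and 100% = DMSO without agonist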
Target sequence (P08173 whole entry, looked up): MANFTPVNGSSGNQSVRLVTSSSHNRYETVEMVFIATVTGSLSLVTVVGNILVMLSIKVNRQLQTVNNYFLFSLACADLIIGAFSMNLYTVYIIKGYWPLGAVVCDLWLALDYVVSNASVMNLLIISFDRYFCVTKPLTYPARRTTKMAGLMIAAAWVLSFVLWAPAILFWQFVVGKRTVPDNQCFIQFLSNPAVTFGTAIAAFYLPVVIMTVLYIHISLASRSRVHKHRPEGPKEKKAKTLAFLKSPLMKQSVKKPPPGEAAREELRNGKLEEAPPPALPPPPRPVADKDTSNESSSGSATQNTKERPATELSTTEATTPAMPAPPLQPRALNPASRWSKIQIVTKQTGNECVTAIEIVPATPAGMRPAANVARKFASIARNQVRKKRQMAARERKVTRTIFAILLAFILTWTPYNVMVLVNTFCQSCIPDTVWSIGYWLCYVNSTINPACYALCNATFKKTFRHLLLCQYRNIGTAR
CHRM4 PAM = potentiates acetylcholine response at human M4 receptor; P08173; CHO-K1 hM4/Gqi5, Fluo-8 calcium fluorescence, ACh EC20; 0% = ACh EC20, 100% = maximal ACh; activation, % at 3 µM; hit rate 0.4% among 360,000; AID 624126;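 active = activation above its plate's cutoff, the mean activation of sample wells plus 3 SD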
CHRM5 agonist = agonists of human muscarinic M5 receptor (CHRM5); CHO-K1 hM5 cells, Fluo-8 calcium fluorescence; 0% DMSO wells, 100% maximal acetylcholine response; activation, % at 3 µM; hit rate 0.19% among 360,000; AID 624037;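 active = activation above the run's mean over test compounds plus 3 SD, cut at about 23% in these data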;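 also: signal is peak over basal fluorescence ratio across the kinetic read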
M4 ag = agonists of human muscarinic M4 receptor (CHRM4). P08173. CHO-K1 hM4/Gqi5, Fluo-8 calcium fluorescence; vehicle 0%, full acetylcholine response 100%. activation, % at 3 µM. hit rate 0.14% among 360,000. AID 624127;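 active = activation above the run mean over all test wells plus 3 SD, cut at about 32% in these data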;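 also: peak over basal fluorescence ratio per well then scaled between controls; 0% = DMSO wells and 100% = acetylcholine at EC100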
M5 antag = antagonists of human muscarinic M5 receptor (CHRM5); CHO-hM5 cells, Fluo-8 calcium fluorescence, ACh EC80; inhibition, % at 3 µM; hit rate 0.59% among 360,000;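 active = inhibition above a per-plate cutoff, the mean of that plate's test compounds plus 3 SD, cut at about 27% in these data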;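 also: 0% = acetylcholine EC80 with DMSO and 100% = DMSO without agonist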
Starred values were filed as active, the others as inactive. Most compounds without a hit are left out; they make up all but 1.8% or so of the library.

SMILES | CHRM5 PAM | M4 antag | CHRM4 PAM | CHRM5 agonist | M4 ag | M5 antag
Cc1[nH]c(C)c(S(=O)(=O)NCc2ccc(N(C)C)cc2)c1C(=O)N1CCCC1 | -3 | 2 | 18* | -8 | 1 | 16
COc1ccccc1-c1ccc(/C=C2\C=CC(=O)O2)o1 | -24 | 8 | -15 | 70* | 24 | 27*
O=C(NCc1ccco1)c1ccc2c(=O)n(Cc3ccco3)c(SCC(=O)N3CCCC3)nc2c1 | 0 | 42* | -30 | 2 | -3 | 1
O=C(CSc1n[nH]c(=O)n1C1CC1)Nc1cc(Cl)ccc1Oc1ccccc1 | -20 | 47* | -16 | 4 | 22 | 30*
Cc1ccc(OCC(=O)NNC(=O)c2cc(S(=O)(=O)N(C)C)ccc2N2CCCC2)cc1 | -1 | -1 | 1 | 0 | 1 | 3
CN1CCN(C(=O)/C=C/c2cn(-c3ccccc3)nc2-c2ccc3c(c2)OCCO3)CC1 | 19* | -13 | 9 | 2 | 6 | -5
O=C(NNC(=O)C1CCN(S(=O)(=O)c2cccc(C(F)(F)F)c2)CC1)C1CC1 | -4 | -5 | 5 | -4 | 1 | -3
CCN(C(=O)COC(=O)c1c(-c2ccccc2)noc1C)C1CCS(=O)(=O)C1 (stereo not given) | 5 | -1 | 3 | -1 | 0 | -4
CSc1nncc(-c2ccc(F)c(F)c2)n1 | 0 | 8 | -4 | 0 | 0 | 6
CCCCN1C(=O)C(=O)N(CC(=O)Nc2ccccc2C(C)=O)C1=O | 7 | 3 | 4 | 0 | 0 | 5
CCCCn1c(N)c(N(CCC(C)C)C(=O)CSc2nc3ccccc3n2C)c(=O)[nH]c1=O | 21* | 1 | 6 | -3 | 1 | -5
COc1ccc(CCNC(=O)C(=O)c2c(C)[nH]c3ccccc23)cc1 | -18 | 1 | -8 | -9 | 13 | 71*
Cn1nc(C(F)(F)F)c(/C=N/OC(=O)c2ccccc2)c1SCc1ccc(Cl)cc1 | -10 | 10 | -18 | -7 | 0 | 6
COCC(C)NC(=O)c1ccc(CN2CCc3ccccc3C2)cc1 (stereo not given) | -5 | 28* | -16 | -9 | 1 | 11
CCOC(=O)c1ccccc1NC(=O)COC(=O)CCNS(=O)(=O)c1cccs1 | -2 | -11 | 2 | 1 | 6 | 2
O=C(O)CCN1C(=O)C2C3C=CC(C3)C2C1=O (stereo not given) | 1 | 9 | -3 | -1 | 0 | -2
CCn1nccc1C(=O)NC1=C(C#N)CCC1 | 1 | 12 | -8 | 1 | 1 | 3
O=C(Nc1ccc(F)cc1)c1cc(S(=O)(=O)Nc2ccc(F)cc2)cs1 | -23 | 8 | -12 | 3 | 10 | 32*
O=C(CNc1ccc(C(F)(F)F)cc1)Nc1cccc(S(=O)(=O)N2CCCCC2)c1 | -7 | 11 | -6 | 4 | 16 | 12
Cc1ccc(/C=N/NC(=O)NC2CCCCC2)o1 | -12 | 8 | -6 | -1 | 3 | 4
O=C(CSc1nnnn1-c1cccc(F)c1)NC1CC1 | 19* | 0 | 4 | 1 | 0 | 3
CC(=O)NCCC1CCN(C(=O)C2CCC(=O)N(C3CCCC3)C2)CC1 (stereo not given) | -4 | 14 | -2 | -2 | 0 | 9
COc1cccc(CN(C(=O)c2cc3ccccc3oc2=O)C2CCS(=O)(=O)C2)c1 (stereo not given) | -5 | -16 | 6 | -2 | 5 | 10
COc1ccc(-c2ccc3c(c2)S(=O)(=O)c2cccc(C(=O)N4CCN(C5CCCCC5)CC4)c2C3=O)cc1OC | -32 | 9 | -8 | 6 | 23 | 34*
CCCCCCCCCCC[N+](C)(C)CC/C=C1/c2ccccc2Sc2ccc(Cl)cc21 | -18 | 52* | -19 | -8 | 1 | 82*
CN(C)C(C)(C)C#CCCCCC#CC(C)(C)N(C)C | 0 | 12 | 3 | -1 | 1 | 7
CC(=NNC(=O)C(C)SC(C)C(=O)NN=C(C)c1cccnc1)c1cccnc1 (stereo not given) | -1 | -11 | 7 | -2 | 1 | 7
O=C(CN1CCCCC1)Nc1ccccc1-c1ccccc1 | -25 | 68* | -16 | -8 | -1 | 45*
CC(C)CN(CC(C)C)c1nc(N)c(C#N)c(CC#N)c1C#N | 5 | -8 | 28* | -5 | -3 | -6

Assay outcomes from PubChem.
